M5 antag – blocks acetylcholine activation of human M5 receptor. inhibition, % at 3 µM. AID 624040. CHO-hM5 cells, Fluo-8 calcium fluorescence, ACh EC80. hit rate 0.59% among 360,000;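 active = inhibition above a per-plate cutoff, the mean of that plate's test compounds plus 3 SD, cut at about 27% in these data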;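 note: 0% = acetylcholine EC80 with DMSO and 100% = DMSO without agonist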
M1 ag – activates human CHRM1 receptor; activation, % at 3 µM; hit rate 0.33% among 360,000; P11229; AID 588814; CHO-K1 hM1, Fluo-8 calcium fluorescence, agonist mode; 0% DMSO, 100% acetylcholine EC100;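 active = activation above the run's mean compound activation plus 3 SD, cut at about 16% in these data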;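 note: peak over basal fluorescence ratio within a 140 s kinetic read after compound addition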
Target sequence (P11229 whole entry, looked up): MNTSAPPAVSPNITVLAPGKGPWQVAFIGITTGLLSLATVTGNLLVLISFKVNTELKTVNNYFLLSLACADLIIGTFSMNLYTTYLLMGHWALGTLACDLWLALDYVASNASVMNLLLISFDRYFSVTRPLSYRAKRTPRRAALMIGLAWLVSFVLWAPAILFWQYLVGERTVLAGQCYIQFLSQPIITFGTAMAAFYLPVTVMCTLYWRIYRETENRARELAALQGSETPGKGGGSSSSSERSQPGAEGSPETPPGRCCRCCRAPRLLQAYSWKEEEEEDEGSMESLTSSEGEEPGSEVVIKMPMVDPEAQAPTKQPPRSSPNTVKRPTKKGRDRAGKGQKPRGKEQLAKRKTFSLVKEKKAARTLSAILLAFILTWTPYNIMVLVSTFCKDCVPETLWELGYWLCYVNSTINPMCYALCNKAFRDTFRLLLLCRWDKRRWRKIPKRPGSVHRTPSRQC
M1 PAM – positive allosteric modulators of human M1 muscarinic receptor | hit rate 0.088% among 360,000 | activation, % at 3 µM | P11229 | CHO-K1 hM1, Fluo-8 calcium fluorescence, ACh EC20; 0% = ACh EC20, 100% = maximal ACh; in the data active = activation above about 19%, passing the limit was not always enough
CHRM5 agonist – agonists of human muscarinic M5 receptor (CHRM5); P08912; CHO-K1 hM5 cells, Fluo-8 calcium fluorescence; 0% DMSO wells, 100% maximal acetylcholine response; activation, % at 3 µM; hit rate 0.19% among 360,000;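 active = activation above the run's mean over test compounds plus 3 SD, cut at about 23% in these data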;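 note: signal is peak over basal fluorescence ratio across the kinetic read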
M5 PAM – potentiates acetylcholine response at human M5 receptor | P08912 | hit rate 0.3% among 360,000 | AID 624038 | activation, % at 3 µM | CHO-K1 hM5, Fluo-8 calcium, ACh EC20 PAM; 0% = ACh EC20, 100% = ACh EC100;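 active = activation above the run cutoff, the mean activation of all test compounds plus 3 SD, cut at about 18% in these data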
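Assay system – human M5 receptor in CHO-K1 cells · Read-out – % activation, ACh-normalized · Technique – Fluo-8 calcium fluorescence · Dosing – single-point, 3 µM nominal · Incubation – Fluo-8 loading 80 min at 37 °C plus 30 min room temperature · Repeats – singlicate, one well per test compound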
M1 antag – human CHRM1 antagonism; CHO-K1 hM1, Fluo-8 calcium fluorescence, ACh EC80 antagonist; inhibition, % at 3 µM; hit rate 1.3% among 360,000; P11229; AID 588852;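 active = percent inhibition above its own plate's cutoff, namely the mean of that plate's compound wells plus 3 SD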;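 note: peak over basal fluorescence ratio during 140 s after agonist addition; 0% = ACh EC80 plus DMSO and 100% = DMSO alone without agonist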
* = called active by the depositor; . = not tested or not shown. A selection: hits, their analogues and other compounds. The true share with any hit is near 2%.

SMILES | M5 antag | M1 ag | M1 PAM | CHRM5 agonist | M5 PAM | M1 antag
O=c1c(-c2cc3ccccc3[nH]2)nc2ccccc2n1C(CCc1ccccc1)c1nc2ccccc2[nH]1 (stereo not given) | -7 | . | . | 3 | -1 | .
Cc1cc(Oc2ccc(N)cn2)ccc1Cl | 31* | 3 | 11 | 24* | 1 | 8
C[C@@H]1CN([C@@H](C)CO)C(=O)CCCn2nncc2CO[C@@H]1CN(C)C(=O)Nc1ccccc1 | -11 | -2 | 3 | -1 | 2 | -8
COc1ccccc1Cc1c(-c2ccco2)nc2c3ccccc3ccn12 | 10 | . | . | -4 | -11 | .
CCSC1=NSC2=NC(=O)/C(=C\c3coc4ccccc4c3=O)C(=N)N12 | 63* | 87* | -27 | 51* | -21 | 61*
N#CCCN(Cc1ccccc1)C(CCc1ccccc1)C(=O)NC1CCCCC1 (stereo not given) | -2 | -5 | -18 | -4 | -16 | 20
O=C(Cc1ccccc1F)NCC(c1ccco1)N1CCCCC1 (stereo not given) | -16 | -13 | -22 | -8 | 4 | 7
CCOC(=O)C1CCCN(c2cc(=O)n(-c3ccccc3Cl)c(=O)[nH]2)C1 (stereo not given) | -2 | 29* | -4 | 17 | -8 | -5
Cc1ccc(F)cc1C(=O)N1CCCCC1c1cc(C(=O)NC(C)C)no1 (stereo not given) | -3 | -7 | 4 | 2 | -1 | -5
CCN(CC)CCNC(=O)c1ccc(NC(=O)c2ccc(S(=O)(=O)N(C)c3ccccc3OC)cc2)cc1 | 7 | -8 | -21 | -11 | -3 | 41*
Cc1ccc(NS(=O)(=O)c2cc([N+](=O)[O-])ccc2NNC(=S)Nc2cccc(Cl)c2)c(C)c1 | 24 | -3 | 1 | -1 | -13 | 5
CC(C)(C)C(=O)Nc1ccc(Sc2ccc([N+](=O)[O-])cc2)cc1 | 43* | -6 | -23 | 2 | -18 | 35*
CC(=O)c1cccc(CN(C)CC2CCCN(CCc3ccccc3C)C2)c1 (stereo not given) | 81* | -9 | -27 | -23 | -33 | 100*
COc1cccc(N2CCN(C(=O)CC(C)(C)CC3=NS(=O)(=O)c4ccccc4N3)CC2)c1 | 27* | 1 | -25 | 2 | -18 | 28
O=C(N/N=C/c1ccc2cccc(OCc3ccccc3)c2n1)c1ccc(Cl)cc1 | 11 | -1 | -10 | -2 | -17 | 34*
CSc1nc(N)nc2c1ncn2C1OC(CO)C(O)C1O (stereo not given) | 33* | 0 | 12 | -2 | -6 | -10
CCc1ccccc1OCCCCN1CCCCC1 | 9 | -9 | -22 | -22 | -12 | 36*
COc1ccc(-n2nc(C(=O)NCC(=O)N3CCN(C)CC3)c3ccccc3c2=O)cc1OC | 0 | -2 | 2 | -6 | 10 | -1
O=C(O)c1cnn(-c2ccccc2)c1-c1ccccc1 | -19 | -1 | 0 | 2 | 19* | -8
Cn1c(CCNC(=O)c2ccccc2F)nnc1SCC(=O)Nc1ccccc1F | 15 | -5 | 7 | -3 | -3 | -6
CC(C)N1CCN(c2ccncc2S(=O)(=O)N2CCOCC2)CC1 | 1 | -6 | -20 | -13 | -12 | 48*
O=c1[nH]c2ccccc2n1CCCN1CCCCC1 | 15 | 21* | -15 | -9 | -18 | 10
CN(CC(=O)Nc1ccc(Cl)c(C(F)(F)F)c1)S(=O)(=O)c1cnc[nH]1 | 11 | 14 | 11 | 8 | -10 | 5
Cc1ccc(NS(=O)(=O)c2ccc(C(=O)OCC(=O)Nc3cc(C)on3)cc2)cc1 | 4 | 28* | 6 | 26* | 2 | 8
CCOC(=O)/C(=C\c1ccccc1)NC(=O)c1ccccc1 | -19 | 1 | 16 | 4 | 19* | -23
N#CC1=C(SCC(=O)NC2CC2)NC(=O)C(C#N)C12CCCCC2 (stereo not given) | 1 | 1 | 4 | 3 | -2 | -10
CCC1CCCCN1CCCNC(=O)CNC(=O)c1nn(-c2ccc(OC)cc2)c(=O)c2ccccc12 (stereo not given) | 0 | -11 | -27 | -6 | -6 | 40*

From PubChem
